# Sampled rows, rich in hits. Any-hit rate of the full collection: about 1.4%.
# PMI activator: activators of human phosphomannose isomerase; activation factor at 20 µM; P34949; 190,000 tested, 0.005% active; AID 1214; purified human PMI, coupled resazurin fluorescence, 20 min; active compounds read high; 1 = vehicle control, 0 substrate-free wells;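 active = activation factor of 2 or more at 20 µM, relative to plate controls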
# Target sequence (P34949 whole entry, looked up): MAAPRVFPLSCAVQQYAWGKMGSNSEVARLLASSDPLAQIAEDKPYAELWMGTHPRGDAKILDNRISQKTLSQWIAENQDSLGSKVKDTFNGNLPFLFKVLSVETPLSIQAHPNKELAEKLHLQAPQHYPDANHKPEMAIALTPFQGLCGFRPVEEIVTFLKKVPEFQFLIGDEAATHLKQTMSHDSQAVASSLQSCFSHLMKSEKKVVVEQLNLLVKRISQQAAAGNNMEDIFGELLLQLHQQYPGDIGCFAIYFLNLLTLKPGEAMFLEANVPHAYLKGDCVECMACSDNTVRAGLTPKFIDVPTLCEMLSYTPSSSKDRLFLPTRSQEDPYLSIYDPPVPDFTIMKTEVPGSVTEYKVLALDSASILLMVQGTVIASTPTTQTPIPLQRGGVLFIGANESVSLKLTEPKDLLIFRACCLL
# p47phox inh: inhibitors of human p47phox binding; P14598; p47phox/p22phox peptide binding, fluorescence polarization, 2 h; inhibition, % at 24.7 µM; 220,000 tested, 0.53% active;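 active = inhibition above about 30%, limit read from the data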
# Diaph act CS: counter-screen for diaphorase-based assays: diaphorase activators and chemical reducers. activation factor at 20 µM. 190,000 tested, 0.005% active. Diaphorase/resazurin coupled assay, resorufin fluorescence, 16 min; active compounds read high; 1 = vehicle wells, 0 = NADH-free wells. AID 1229;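 active = diaphorase activity raised at least twofold by the compound at 20 µM; inactive = activation factor below 2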
#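 Material: bacterial diaphorase enzyme (C. kluyveri); amount: enzyme 0.07 U/mL final; reagent: NADH substrate 0.114 mM plus resazurin dye 0.1 mM, final; doses: single compound dose of 20 µM, 1% DMSO final; timing: 16 min enzyme reaction, ambient temperature; measured by: fluorescence of resorufin, 544 nm excitation, 590 nm emission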
# Avidin fluor: avidin bead compound fluorescence profile | fluorescence (KMESF) at 10 µM | 220,000 tested, 0.38% active | Avidin beads, compound fluorescence 488/530 nm, flow cytometry; active compounds read high; in the data active = fluorescence above about 47
# GSH bead fluor: GSH bead compound fluorescence profile. GSH beads flow cytometry, compound fluorescence 488/530 nm; active compounds read high. fluorescence (KMESF) at 10 µM. 190,000 tested, 0.25% active; in the data active = fluorescence above about 89;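 also: glutathione beads carrying GST-tagged Bcl family fusion proteins plus one bare bead set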
# PMI act satM6P: PMI (human) activation, high substrate; AID 1216; coupled PMI enzyme assay, resazurin fluorescence, 20 min; active compounds read high; 1 = untreated enzyme, 0 = substrate-free blank; P34949; 190,000 tested, 0.34% active; activation factor at 20 µM;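 active = activation factor of 2 or more at 20 µM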
#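 Material: human phosphomannose isomerase with PGI, G6PDH, diaphorase coupling enzymes; amount: PMI at 15 ng/mL final; also added: Mannose-6-phosphate 1.0 mM (near-saturating) plus 0.22 mM NADP+; incubation: enzyme reaction with compound 20 min at room temperature; signal: resorufin fluorescence (Ex 544/Em 590 nm) from resazurin via diaphorase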
# A number is an active result; 0 = inactive; - = no result shown; + = active, no number.
SMILES,PMI activator,p47phox inh,Diaph act CS,Avidin fluor,GSH bead fluor,PMI act satM6P
COc1cc(N2CCCC2)c(OC)cc1/C=c1/sc2nc3ccccc3n2c1=O,0,0,0,63,0,0
CN1C(=CC=C2C=C(I)C(=O)C(I)=C2)C(C)(C)c2ccccc21,-,0,-,0,-,-
O=C1c2ccccc2C(=O)N1CCCC(=O)N1CCCc2ccccc21,0,0,0,0,0,0
COC(=O)c1cccc(Cn2c(Cl)c(/C=N/Nc3ccccc3C)sc2=O)c1,0,0,0,0,0,2.5
COc1ccc(/C=C2\SC(=O)N(CC(=O)NNC(=O)c3ccccc3O)C2=O)cc1OC,0,34,0,0,0,0
N#CC1=C(c2ccc(-c3ccccc3)cc2)COC1=O,0,0,0,0,0,2.4
c1ccc(CCn2nnnc2CN2CCCc3ccccc32)cc1,0,0,0,0,0,2.1
COc1ccc(C2=CC(=O)C=CC2=O)cc1,-,58,-,0,-,-
Cn1c(=O)n(CCc2ccccc2)c(=O)c2c1nc1n2CCCN1CCc1ccccc1,0,0,0,0,0,0
CCn1c2ccccc2c2cc(NC(=O)N3CCOCC3)ccc21,0,0,0,47,0,0
CCC(C)n1c(SCC(=O)NC(=O)c2cccn2C)nc2ccccc2c1=O (centres undefined),0,0,0,0,0,0
COc1ccc(Cn2c(SCc3cc(C)ccc3C)nc3cc(OC)c(OC)cc3c2=N)cc1,0,66,0,0,0,0
CC1(C)NC(=O)N(CC(=O)Nc2nc(-c3ccc(F)cc3)cs2)C1=O,0,0,0,195,0,0
O=C(NC(=O)N1CCN(c2ccc([N+](=O)[O-])cn2)CC1)c1ccccc1F,-,0,-,0,-,-
Cc1ccc(-n2c(O)c(C=NC3CCS(=O)(=O)C3)c3ccccc3c2=O)cc1 (centres undefined),0,51.2,0,0,0,0
CC1=NOC(=O)/C1=C/c1ccc(-c2ccc(Cl)cc2)o1,0,116,0,0,0,0
CC1CCC/C(=N\NC(=O)Nc2ccccc2)C1 (centres undefined),0,0,0,0,0,0
CN1/C(=C\C=C2/C(=O)Oc3ccccc3C2=O)C(C)(C)c2ccccc21,0,0,0,90,0,0
CSc1nc2ccc(NS(=O)(=O)c3c(Cl)cccc3Cl)cc2s1,0,0,0,0,0,0
On1nnc2ccc(C(F)(F)F)cc21,0,0,0,0,0,0
FC(F)(F)c1ccccc1C1C2=C(Nc3ncnn31)c1ccccc1CCC2 (centres undefined),0,0,0,0,0,0
CCCN(CCC)C1CC(=O)N(Cc2ccccc2)C1=O (centres undefined),0,0,0,58,0,0
O=[N+]([O-])/C=C\c1ccc(N2CCCC2)c(F)c1,0,36,0,0,0,0
CC(C)Cn1c(=O)c2c(nc3n2CCCN3CCc2ccccc2)n(C)c1=O,0,0,0,0,257,0
CCOc1cc(/C=N/N=C(N)N)ccc1OCc1ccc(Cl)cc1,0,77,2,0,0,0
SMILES,PMI activator,p47phox inh,Diaph act CS,Avidin fluor,GSH bead fluor,PMI act satM6P
COc1ccc(C2=[N+]([O-])C(C)(C)N(O)C2(C)C)cc1,0,0,0,0,0,0
CN(C)c1ccc(/C=C2/C=C(c3ccc4c(c3)CCCC4)OC2=O)cc1,-,45,-,0,-,-
COc1cc(N2CCCC2)c(OC)cc1/C=C(/C#N)c1ccc(F)cc1,0,0,0,0,0,0
COc1ccc(/C=N/NC(=O)c2ccc(CN3c4cccc5cccc(c45)S3(=O)=O)cc2)cc1,0,0,0,0,0,0
CS(=O)(=O)c1ccc(C(=O)OCC(=O)NC(=O)C2CCCCC2)cc1[N+](=O)[O-],0,0,0,0,0,0
CCOc1c(Br)cc(/C=C2/SC(=O)N(CC(=O)N3CCCC3)C2=O)cc1OC,0,0,0,0,0,0
CCCCn1c(SCC(=O)N2CCC(C)CC2)nc2cc(S(N)(=O)=O)ccc21,0,0,0,0,0,0
O=S(=O)(NCc1ccccn1)c1ccc(Cl)c(C(F)(F)F)c1,0,0,0,0,0,0
COc1ccc(C(=O)NCCc2nnc(SCC(=O)Nc3ccccc3F)n2C)cc1,0,0,0,80,0,0
CSc1nc2ccc(NS(=O)(=O)c3ccc4c(c3)OCCO4)cc2s1,0,0,0,0,262,0
COc1ccc2nc(NCCNC(=S)NCCCN3CCOCC3)c(C#N)cc2c1,0,0,0,0,0,0
Cc1nc2ccccc2c2oc(C(=O)NCc3ccc4c(c3)OCO4)cc12,0,121,0,0,0,0
CCNC(=S)N1CCN(CC(=O)Nc2ccc(OC)cc2)CC1,0,0,0,0,0,0
COc1ccccc1-c1nc(C#N)c(N2CCN(c3ccccc3)CC2)o1,0,0,0,0,0,0
CNS(=O)(=O)c1cc(O)c2c(S(=O)(=O)NC)cccc2c1,0,0,0,0,0,0
COc1ccccc1NC(=O)CCn1cccc1,0,0,0,0,0,0
CSc1nc2ccc(S(=O)(=O)N3CCCCC3)cc2s1,0,0,0,50,0,0
Cc1nn(CC#N)c(=O)n1-c1ccccc1,0,0,0,0,262,0
COc1cccc2cc(C(=O)N3CCCCC3C)c(=O)oc12 (centres undefined),0,0,0,0,120,0
CCCN1C(=O)/C(=c2\s/c(=C3\C=Cc4ccccc4N3CC)c(=O)n2-c2ccccc2)SC1=S,0,70,0,0,0,0
CN(C)c1nc(N2CCOCC2)nc(N(c2ccccc2)c2ccccc2)n1,0,0,0,0,266,0
Cc1ccc(NS(=O)(=O)c2ccc(OCC(=O)NCc3ccco3)cc2)cc1,0,0,0,0,0,0
CC1=NOC(=O)/C1=C\c1ccc(-c2cc(Cl)ccc2Cl)o1,0,0,0,0,0,0
O=C(NC(=O)N1CCN(c2ccc([N+](=O)[O-])cn2)CC1)c1c(Cl)cccc1Cl,-,0,-,49,-,-
CC(C)Cc1cc(CN2CCCC(CO)(Cc3cccc(Cl)c3)C2)[nH]n1 (centres undefined),0,0,0,0,0,0
Cc1c(N(CC(=O)O)S(=O)(=O)c2ccccc2)c(=O)n(-c2ccccc2)n1C,0,0,0,0,0,0

# High-throughput results deposited in PubChem by several laboratories.
